Experimental data of several laboratories.
Compare with care: the assays were run in different laboratories.

Structure (SMILES)	cell line	observed	mode	method	time	IC50
COc1ccc(-c2cncc(N[C@@H](C)c3cccc(NC(=O)c4cncc(C)c4)c3)n2)cc1OC	NCI-H1703	cell growth or viability	–	ATP luminescence	72 h	32 nM
Cc1cc(=O)oc2ccc(-c3cc(-c4ccccc4)nc(N)n3)c(O)c12	KB	cell growth or viability	–	MTT	72 h	> 128 µg/mL
COC(=O)CCC1=CC2C=CC=CC1C2C1CCCCC1=O (stereo not shown)	U-937	cell growth or viability	–	flow cytometry	–	171 nM
Cc1cc(=O)oc2ccc(-c3cc(-c4ccc(Cl)cc4)nc(N)n3)c(O)c12	KB	cell growth or viability	–	MTT	72 h	25.6 µg/mL
COc1cc(Nc2nccc(-c3cnn4nc(OC)ccc34)n2)cc(C(F)(F)F)c1	NCI-H1703	cell growth or viability	–	ATP luminescence	–	220 nM
O=C1CCCCC1C1C2C=CC=CC1C(CCCCOC1CCCCO1)=C2 (stereo not shown)	U-937	cell growth or viability	–	flow cytometry	–	143 nM
Oc1ccc(Nc2nc(-c3ccc(Cl)cc3)cs2)cc1	UACC-903	cell growth or viability	–	MTS	72 h	33600 nM
COc1ccccc1-c1c(C(F)(F)F)oc2cc(OC(=O)C3CC3)ccc2c1=O	human Neutrophil	cell migration	inhibitor	–	–	360 nM
O=C(N/N=C/c1c(O)ccc2ccccc12)c1cc(-c2ccc3ccccc3c2)n[nH]1	UACC-903	cell growth or viability	–	MTS	24 h	19500 nM
CC[C@@H](C)[C@H](N)C(=O)N1Cc2ccccc2C1	U-937	cell growth or viability	–	ATP luminescence	48 h	> 60000 nM
COc1ccccc1-c1c(C(F)(F)F)oc2cc(OC(=O)C(C)C)ccc2c1=O	human Neutrophil	cell migration	inhibitor	–	–	200 nM
N=C(N)c1ccc(OCCCCCOc2ccc(C(=N)N)cc2)cc1	J774	cell growth or viability	–	resazurin	48 h	23800 nM
Cc1ccc(-c2cc(-c3ccc4oc(=O)cc(C)c4c3O)nc(N)n2)cc1	KB	cell growth or viability	–	MTT	72 h	> 128 µg/mL
COc1ccccc1-c1c(C(F)(F)F)oc2cc(OC(=O)c3ccco3)ccc2c1=O	human Neutrophil	cell migration	inhibitor	–	–	180 nM
NCC(=O)O	HFF	cell growth or viability	–	MTT	48 h	252000 nM
COc1cc(OC)c(/C=C/S(=O)(=O)Nc2ccc(OC)c(N)c2)c(OC)c1	RF48	cell growth or viability	–	trypan blue	96 h	4 nM
Cc1cc(=O)oc2ccc(-c3cc(-c4cccc(Cl)c4)nc(N)n3)c(O)c12	KB	cell growth or viability	–	MTT	72 h	> 128 µg/mL
CC(C)(C)SCCCC1=CC2C=CC=CC1C2C1CCCCC1=O (stereo not shown)	U-937	cell growth or viability	–	flow cytometry	–	61 nM
CCc1c2c(nc3ccc(OC(=O)N4CCC(N5CCCCC5)CC4)cc13)-c1cc3c(c(=O)n1C2)COC(=O)[C@]3(O)CC	HCCLM3	cell growth or viability	–	MTT	72 h	33400 nM
N#CCCC1=CC2C=CC=CC1C2C1CCCCC1=O (stereo not shown)	U-937	cell growth or viability	–	flow cytometry	–	81 nM
COc1cccc2c1C(=O)c1c(O)c3c(c(O)c1C2=O)C[C@@](O)(C(=O)CO)C[C@@H]3O[C@H]1C[C@H](N)[C@H](O)[C@H](C)O1	KB	cell growth or viability	–	neutral red	48 h	0.93 µg/mL
COc1ccccc1-c1c(C(F)(F)F)oc2cc(OC(=O)c3ccccc3)ccc2c1=O	human Neutrophil	cell migration	inhibitor	–	–	120 nM
COc1ccc(C=CC(=O)c2ccc(F)cc2)cc1OC	J774	cell growth or viability	–	MTT	24 h	100 µg/mL
CCc1cc2c(=O)c(-c3nc4ccccc4n3C)c(C)oc2cc1OC(C)=O	human Neutrophil	cell migration	inhibitor	–	–	27 nM
N#CCCCC1=CC2C=CC=CC1C2C1CCCCC1=O (stereo not shown)	U-937	cell growth or viability	–	flow cytometry	–	74 nM
COc1ccccc1-c1c(C)oc2cc(OC(=O)c3ccco3)ccc2c1=O	human Neutrophil	cell migration	inhibitor	–	–	430 nM
CC(C)C[C@H](NC(=O)[C@H](Cc1ccccc1)NC(=O)c1cnccn1)B(O)O	EFO-27	cell growth or viability	–	ATP luminescence	–	21 nM
COc1ccc(C=CC(=O)c2ccc(Cl)cc2Cl)cc1OC	J774	cell growth or viability	–	MTT	24 h	6.25 µg/mL
